The record followed here is ChEMBL document CHEMBL4706642, “Discovery of a Potent Dual Inhibitor of Acetylcholinesterase and Butyrylcholinesterase with Antioxidant Activity that Alleviates Alzheimer-like Pathology in Old APP/PS1 Mice” (J Med Chem, 2021).

Data set [1] is described as follows: Permeability of the compound in PBS/EtOH buffer (70:30) by PAMPA-BBB assay. It is filed as ADME. As to conditions: read-out: permeability. In outline:
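PAMPA-BBB permeability, reported as Pe in 10⁻⁶ cm s⁻¹, with CNS+ defined as Pe > 5.1. Mean ± SD of three experiments, each in triplicate.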
In general terms: The PAMPA barrier holds no transporters, so it reflects passive diffusion.

Data set [2] can be described thus: Antioxidant activity assessed as DPPH radical scavenging activity incubated for 30 mins under dark condition by UV-Vis spectrophotometric analysis. The format is functional. In general terms: DPPH is a stable violet radical that fades when it is reduced.
Data set [3] deals with T1, Cholinesterase (Homo sapiens, UniProt P06276). Briefly: Inhibition of human serum BChE using butyrylthiocholineiodide as substrate preincubated for 20 mins followed by substrate addition by Ellman's method. It is filed as cell-free. In outline: (§1)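 Enzyme was 0.02 U/mL human recombinant AChE or human serum BChE. Non-enzymatic hydrolysis was corrected. IC50 came from a % inhibition vs log[I] regression. Selectivity = IC50 hBChE/IC50 hAChE. Mean ± SEM of ≥2 experiments, each in duplicate/triplicate.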
T1 sequence (P06276 whole entry): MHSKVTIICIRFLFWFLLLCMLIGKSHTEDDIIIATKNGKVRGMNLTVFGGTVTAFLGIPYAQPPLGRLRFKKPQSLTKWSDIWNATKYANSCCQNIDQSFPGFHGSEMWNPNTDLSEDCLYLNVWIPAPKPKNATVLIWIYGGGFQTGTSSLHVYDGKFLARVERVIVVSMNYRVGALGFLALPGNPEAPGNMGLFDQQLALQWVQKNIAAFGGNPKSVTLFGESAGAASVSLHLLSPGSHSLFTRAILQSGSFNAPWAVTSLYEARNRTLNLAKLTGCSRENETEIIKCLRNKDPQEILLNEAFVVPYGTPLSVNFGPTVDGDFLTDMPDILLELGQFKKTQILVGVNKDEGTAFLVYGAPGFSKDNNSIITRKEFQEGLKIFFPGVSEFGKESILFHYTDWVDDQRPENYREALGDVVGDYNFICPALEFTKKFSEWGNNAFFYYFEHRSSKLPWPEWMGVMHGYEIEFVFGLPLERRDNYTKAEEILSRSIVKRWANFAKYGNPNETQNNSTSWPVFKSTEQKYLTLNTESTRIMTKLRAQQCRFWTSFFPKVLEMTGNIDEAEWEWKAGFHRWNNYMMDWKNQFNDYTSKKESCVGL

Data set [4] has as its target Beta-secretase 1 (Homo sapiens) (UniProt P56817). The data set is described as follows: Inhibition of recombinant human BACE-1 at 1 uM using methoxycoumarin-Ser-Glu-Val-Asn-Leu-Asp-Ala-Glu-Phe-Lys-dinitrophenyl as substrate preincubated for 1 hr followed by substrate addition and measured after 15 mins by fluorescence based assay relative to control. The conditions noted are these: time 75.0 min.

For a further data set, the target named is Acetylcholinesterase (Homo sapiens, UniProt P22303). The data set is described as follows: Inhibition of recombinant human AChE using acetylthiocholineiodide as substrate preincubated for 20 mins followed by substrate addition by Ellman's method. A digest of the protocol:
as §1
In general terms: DTNB colorimetry detects thiols as they appear.

A short description of data set [5]: Selectivity index, ratio of IC50 for human serum BChE using butyrylthiocholineiodide as substrate to IC50 for recombinant human AChE using acetylthiocholine iodide as substrate. In outline: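 Ellman spectrophotometric assay in 0.1 M phosphate buffer, pH 8.0, with 340 μM DTNB. Enzyme was 0.02 U/mL human recombinant AChE or human serum BChE. […] Then 550 μM ATCh or BTCh was added, and A412 was followed for 210 s. Non-enzymatic hydrolysis was corrected. IC50 came from a % inhibition vs log[I] regression. Selectivity = IC50 hBChE/IC50 hAChE. Mean ± SEM of ≥2 experiments, each in duplicate/triplicate.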

The target in data set [6] is Beta-secretase 1 (Homo sapiens) (UniProt P56817). The data set is described as follows: Inhibition of recombinant human BACE-1 at 5 uM using methoxycoumarin-Ser-Glu-Val-Asn-Leu-Asp-Ala-Glu-Phe-Lys-dinitrophenyl as substrate preincubated for 1 hr followed by substrate addition and measured after 15 mins by fluorescence based assay relative to control. The conditions noted are these: time 75.0 min.
Beta-secretase 1 (Homo sapiens), sequence (P56817 whole entry): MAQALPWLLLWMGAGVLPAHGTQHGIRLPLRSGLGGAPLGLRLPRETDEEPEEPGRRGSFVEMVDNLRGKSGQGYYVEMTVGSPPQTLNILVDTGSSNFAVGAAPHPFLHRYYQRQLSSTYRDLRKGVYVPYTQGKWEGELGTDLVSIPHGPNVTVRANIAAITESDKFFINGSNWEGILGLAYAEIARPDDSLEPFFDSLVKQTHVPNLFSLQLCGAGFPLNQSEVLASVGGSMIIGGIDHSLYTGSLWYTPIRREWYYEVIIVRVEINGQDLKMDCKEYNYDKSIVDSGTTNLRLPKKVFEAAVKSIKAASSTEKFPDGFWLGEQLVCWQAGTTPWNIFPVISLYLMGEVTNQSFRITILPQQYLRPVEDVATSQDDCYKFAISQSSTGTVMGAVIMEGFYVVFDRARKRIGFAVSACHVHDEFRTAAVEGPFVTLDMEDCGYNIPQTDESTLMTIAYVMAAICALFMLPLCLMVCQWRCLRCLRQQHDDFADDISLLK

In data set [7] the target is Acetylcholinesterase (Electrophorus electricus) (UniProt O42275). The data set is described as follows: Displacement of propidium iodide from PAS-region of electric eel AChE assessed as decrease in fluorescence intensity at 4 to 92 uM by spectrofluorimetric analysis relative to control. Further details: scale not given: the % may be the effect or the level left. As to conditions: dose 4-92 µM. In outline:
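Back-titration fluorescence assay using electric eel AChE (type VI-S). Inhibitor was added in successive aliquots from a MeOH stock. Emission was read at 602 nm with excitation at 535 nm, after subtracting blanks. […] Three independent experiments.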

The target of data set [8] is T1, Cholinesterase. Briefly: Inhibition of human serum BChE at 100 uM using butyrylthiocholineiodide as substrate preincubated for 20 mins followed by substrate addition by Ellman's method relative to control. It is filed as cell-free.
Data set [9] can be described thus: Drug concentration in wild type C57BL6 mouse plasma at 2 mg/kg, ip thrice a week for 2 weeks observed after 4 hrs post last dose by HPLC/MS/MS analysis. The conditions noted are these: in vivo.
Data set [10] can be described thus: Drug concentration in wild type C57BL6 mouse brain at 2 mg/kg, ip thrice a week for 2 weeks observed after 4 hrs post last dose by HPLC/MS/MS analysis. The conditions noted are these: in vivo.

Structures are written as SMILES. Calls of active or inactive are those of the source.

Acetylcholinesterase, sequence (P22303 whole entry): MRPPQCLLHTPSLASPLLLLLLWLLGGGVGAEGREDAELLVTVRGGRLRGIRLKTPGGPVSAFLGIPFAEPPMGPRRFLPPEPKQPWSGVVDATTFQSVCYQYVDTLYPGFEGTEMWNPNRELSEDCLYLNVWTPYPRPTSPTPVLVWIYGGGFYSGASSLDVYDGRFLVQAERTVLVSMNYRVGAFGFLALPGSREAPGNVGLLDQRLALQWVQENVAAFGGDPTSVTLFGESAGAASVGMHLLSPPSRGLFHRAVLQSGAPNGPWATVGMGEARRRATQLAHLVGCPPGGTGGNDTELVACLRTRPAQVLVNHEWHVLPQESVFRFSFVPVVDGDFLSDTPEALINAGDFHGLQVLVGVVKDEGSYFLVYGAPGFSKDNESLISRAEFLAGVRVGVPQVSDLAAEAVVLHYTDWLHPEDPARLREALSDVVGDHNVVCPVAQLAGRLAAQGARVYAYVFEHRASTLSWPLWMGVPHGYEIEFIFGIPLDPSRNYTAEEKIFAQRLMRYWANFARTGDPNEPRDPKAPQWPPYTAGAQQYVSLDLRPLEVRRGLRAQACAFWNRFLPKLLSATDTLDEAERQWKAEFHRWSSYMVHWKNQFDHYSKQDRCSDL
Acetylcholinesterase (Electrophorus electricus), sequence (O42275 24-633 limits assumed): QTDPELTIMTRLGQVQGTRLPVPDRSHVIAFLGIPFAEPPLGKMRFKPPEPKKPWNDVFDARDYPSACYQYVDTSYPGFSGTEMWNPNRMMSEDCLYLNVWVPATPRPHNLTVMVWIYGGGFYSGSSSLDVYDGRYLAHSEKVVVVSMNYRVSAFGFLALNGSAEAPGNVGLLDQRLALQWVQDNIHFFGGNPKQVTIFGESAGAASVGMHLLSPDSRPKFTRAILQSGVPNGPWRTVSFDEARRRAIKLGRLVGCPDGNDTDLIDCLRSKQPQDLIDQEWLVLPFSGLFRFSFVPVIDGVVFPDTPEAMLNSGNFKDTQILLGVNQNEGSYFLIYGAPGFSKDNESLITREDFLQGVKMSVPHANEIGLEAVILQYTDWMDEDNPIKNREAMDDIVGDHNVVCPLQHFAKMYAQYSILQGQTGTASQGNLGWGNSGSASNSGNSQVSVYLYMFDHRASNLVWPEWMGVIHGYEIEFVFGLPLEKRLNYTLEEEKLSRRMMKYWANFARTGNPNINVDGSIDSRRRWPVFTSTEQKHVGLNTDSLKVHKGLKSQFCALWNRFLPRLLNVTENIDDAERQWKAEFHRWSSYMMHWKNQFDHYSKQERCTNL

`COc1cc(CNC(=O)CCCCCCCNc2c3c(nc4cc(Cl)ccc24)CC2C=C(C)CC3C2)ccc1O` (stereo unspecified): the Papp in data set [1] is 20.1 ×10⁻⁶ cm/s. For the same molecule, the figures for the IC50 (in data set [2]; at Cholinesterase [3]; at Acetylcholinesterase) were 70800 nM, 51.8 nM and 1.94 nM, respectively. Also, the inhibition (usually the relative decrease from the control value, in per cent) in data set [4] is 3.6%. The Ratio IC50 in data set [5] came to 26.7.

For the molecule `COc1cc(CNC(=O)CCCCCCCCNc2c3c(nc4cc(Cl)ccc24)CC2C=C(C)CC3C2)ccc1O` (stereo unspecified), the Papp in data set [1] was 21.8 ×10⁻⁶ cm/s. Besides, the half-inhibitory concentration (IC50) (usually the point on the concentration scale where inhibition reaches its midpoint) was 64600 nM in data set [2], 36.1 nM on Cholinesterase [3] and 2.94 nM on Acetylcholinesterase. In addition, the inhibition in data set [4] turned out to be 23.7%. In data set [5], the Ratio IC50 was found to be 12.3.

For the molecule `COc1cc(CNC(=O)CCCCNc2c3c(nc4cc(Cl)ccc24)CC2C=C(C)CC3C2)ccc1O` (stereo unspecified), the Papp in [1] is 11.5 ×10⁻⁶ cm/s. Further, the IC50 in data set [2] was found to be 68500 nM; at Cholinesterase [3], 52.2 nM; on Acetylcholinesterase it was 5.48 nM. In addition, the inhibition in data set [4] stood at 55.6%. Besides, the Ratio IC50 in [5] came to 9.5.

Turning to `CC1=CC2Cc3nc4cc(Cl)ccc4c(N)c3C(C1)C2` (stereo unspecified), the inhibition in data set [6] came to 14%.

On to `COc1cc(CNC(=O)CCCC/C=C/CNc2c3c(nc4cc(Cl)ccc24)CC2C=C(C)CC3C2)ccc1O` (stereo unspecified), for which, in data set [1], the Papp is 16.8 ×10⁻⁶ cm/s. In addition, the half-maximal inhibitory concentration (IC50) was 31700 nM in [2], 78.1 nM at Cholinesterase [3] and 4.41 nM on Acetylcholinesterase. In addition, the inhibition result in data set [4] is “inactive”. Besides, in data set [5], the Ratio IC50 is 17.7.

`COc1cc(CNC(=O)CCCCCNc2c3c(nc4cc(Cl)ccc24)CC2C=C(C)CC3C2)ccc1O` (stereo unspecified): the Papp in [1] turned out to be 14.9 ×10⁻⁶ cm/s. The results for the IC50 (in [2]; against Cholinesterase [3]; on Acetylcholinesterase) were 62600 nM, 70 nM and 4.35 nM, respectively. Besides, the inhibition in data set [4] is 34.3%. In addition, the Ratio IC50 in data set [5] turned out to be 16.1.

In the case of `COc1cc(CNC(=O)CCCC/C=C/C(C)C)ccc1O` [CAPSAICIN], in data set [1], the Papp came out at 10.3 ×10⁻⁶ cm/s. In addition, the IC50 in data set [2] is 50300 nM; at Acetylcholinesterase, > 200000 nM. Also, the Activity in [7] amounted to 11%. Also, in data set [4], the inhibition result was “inactive”. Further, the inhibition against Cholinesterase [8] was 20%.

Consider `COc1cc(CNC(=O)CCCC/C=C/CCCNc2c3c(nc4cc(Cl)ccc24)CC2C=C(C)CC3C2)ccc1O` (stereo unspecified), for which, in [1], the Papp came to 22.3 ×10⁻⁶ cm/s. Besides, the IC50 in [2] came out at 54600 nM; against Cholinesterase [3], 53.1 nM; at Acetylcholinesterase, 5.64 nM. The inhibition in data set [4] amounted to 21.6%. In addition, in data set [5], the Ratio IC50 stood at 9.4.

Consider `COc1cc2c(cc1OC)C(=O)C(CC1CCN(Cc3ccccc3)CC1)C2` (stereo unspecified) [DONEPEZIL], for which the concentration at 336 h in data set [9] was 6460 ng/mL; in [10] it was 6130 ng/g.

On to `COc1cc(CNC(=O)c2ccc(CNc3c4c(nc5cc(Cl)ccc35)CC3C=C(C)CC4C3)cc2)ccc1O` (stereo unspecified), for which, in [1], the Papp is 14.3 ×10⁻⁶ cm/s. Besides, the 50% inhibitory concentration (IC50) in [2] turned out to be 71400 nM; at Cholinesterase [3], 290 nM; on Acetylcholinesterase it was 24.9 nM. Further, in [4], the inhibition result was “inactive”. In addition, the Ratio IC50 in data set [5] was determined as 11.6.
